Experimental data published in ChEMBL document CHEMBL1145971, “Design and synthesis of the potent, orally available, brain-penetrable arylpyrazole class of neuropeptide Y5 receptor antagonists” (J Med Chem, 2003).

How the values were obtained:
[1] = target: T1, Neuropeptide Y receptor type 5 (Homo sapiens, UniProt Q15761); experiment: Inhibition of [125I]PYY binding to human recombinant Neuropeptide Y receptor type 5 in LMtk-cells
T1 sequence (Q15761 whole entry): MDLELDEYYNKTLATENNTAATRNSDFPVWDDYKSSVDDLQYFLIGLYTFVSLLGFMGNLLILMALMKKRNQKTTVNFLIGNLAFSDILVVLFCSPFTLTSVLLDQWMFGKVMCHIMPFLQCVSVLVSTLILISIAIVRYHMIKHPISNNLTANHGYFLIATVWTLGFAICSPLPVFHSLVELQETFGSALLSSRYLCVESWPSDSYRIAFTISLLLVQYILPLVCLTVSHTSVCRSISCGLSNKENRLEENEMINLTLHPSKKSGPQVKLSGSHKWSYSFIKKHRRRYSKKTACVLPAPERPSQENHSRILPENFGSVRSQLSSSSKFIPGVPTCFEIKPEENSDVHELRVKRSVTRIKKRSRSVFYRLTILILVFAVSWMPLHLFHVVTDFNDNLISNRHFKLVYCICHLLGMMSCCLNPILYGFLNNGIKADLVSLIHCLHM
Summary of the method: (§1)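 Radioligand displacement used [125I]PYY on human recombinant Y5 receptors expressed in LMtk- cells. Values are mean ± SE, n = 3.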

[2] = target: T1, Neuropeptide Y receptor type 5; experiment: Inhibition of [125I]PYY binding human recombinant Neuropeptide Y receptor type 5 in LMtk-cells; summary of the method: as §1
[3] = target: T1, Neuropeptide Y receptor type 5; experiment: Antagonistic activity of compound was determined by its ability to inhibit NPY induced [Ca2+]i increases in CHO cells which expressed the recombinant human Neuropeptide Y receptor type 5; assay type: functional, cell-based
Summary of the method: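 Human recombinant Y5 receptor co-expressed with Gqi5 in CHO cells. Cells were stimulated with 100 nM NPY and inhibition of the intracellular Ca2+ rise was measured. IC50 is given as mean ± SE, n = 3.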

[4] = Half life (1 mg/kg) was determined in SD rats when administered intravenously; assay type: ADME, organism-based; settings: Sprague-Dawley, rat, in vivo, iv
Summary of the method: (§2)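 Pharmacokinetics in SD rats: intravenous dose 1 mg/kg and oral dose 10 mg/kg. Parameters derived from plasma levels were t1/2, Vdss and CLtot (iv), and t1/2, Tmax, Cmax and F (po).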

[5] = Half life (10 mg/kg) was determined in SD rats when administered perorally; assay type: ADME, organism-based; settings: Sprague-Dawley, rat, in vivo, po; summary of the method: as §2
Rattus norvegicus = experiment: Peak plasma concentration was determined for compound in SD rats when administered perorally at 10 mg/kg; assay type: ADME, organism-based; design: dose 10 mg/kg, route oral; settings: in vivo, po; summary of the method: as §2
[6] = Time required for peak plasma concentration was determined for compound in SD rats when administered perorally at 10 mg/kg; assay type: ADME, organism-based; design: dose 10 mg/kg, route oral; settings: Sprague-Dawley, rat, po; summary of the method: as §2
[7] = Total body clearance was determined in SD rats when administered intravenously, at 1 mg/kg compound dosage; assay type: ADME, organism-based; design: dose 1 mg/kg, route intravenous; settings: Sprague-Dawley, rat, in vivo, iv, read-out: CLtotal; summary of the method: as §2
[8] = Volume of distribution was determined in SD rats when administered intravenously, at 1 mg/kg compound dosage; assay type: ADME, organism-based; design: dose 1 mg/kg, route intravenous; settings: Sprague-Dawley, rat, in vivo, iv, read-out: Vdss; summary of the method: as §2
[9] = The concentration in brain was determined in SD rats at 2 hr after peroral administration of 10 mg/kg; assay type: ADME, organism-based; design: dose 10 mg/kg, route oral; settings: Sprague-Dawley, rat, po
[10] = Bioavailability was determined for compound in SD rats when administered perorally at 10 mg/kg; assay type: ADME, organism-based; settings: Sprague-Dawley, rat, in vivo, po, read-out: Fmean; summary of the method: as §2

Compound	Ki [1] [nM]	IC50 [2] [nM]	other results
O=C(Nc1cc(-c2ccccc2Cl)n[nH]1)C1Cc2ccccc2C1	450	–	–
O=C(Nc1cc(-c2ccc(Cl)cc2)n[nH]1)c1cccc2ccccc12	–	> 1000	–
O=C(Cc1ccc2ccccc2c1)Nc1cc(-c2ccc(Cl)cc2)n[nH]1	–	47	–
Cc1ccc(-c2cc(NC(=O)C3Cc4ccccc4C3)[nH]n2)cc1	80	–	–
O=C(Nc1cc(-c2cccc(Cl)c2)n[nH]1)C1Cc2ccccc2C1	120	–	–
COc1ccc(-c2cc(NC(=O)C3Cc4ccccc4C3)[nH]n2)cc1	62	–	–
O=C(Nc1cc(-c2ccc(Cl)cc2)n[nH]1)c1ccccc1	–	> 1000	–
O=C(CCCc1ccccc1)Nc1cc(-c2ccc(Cl)cc2)n[nH]1	–	443	–
COc1ccc(-c2cc(NC(=O)C3Cc4ccccc4C3)[nH]n2)cc1OC	33	–	–
O=C(Cc1cccc2ccccc12)Nc1cc(-c2ccc(Cl)cc2)n[nH]1	–	317	–
CC(C)Oc1ccc(-c2cc(NC(=O)C3Cc4ccccc4C3)[nH]n2)cc1	92	–	–
O=C(Nc1cc(-c2ccccc2)[nH]n1)C1Cc2ccccc2C1	260	–	–
O=C(O)CCc1cccc(CC(=O)Nc2cc(-c3ccc(Cl)cc3)n[nH]2)c1	16	16.3	–
COc1ccc(-c2cc(NC(=O)Cc3ccc4ccccc4c3)[nH]n2)cc1OC	8.3	–	–
O=C(CCc1ccccc1)Nc1cc(-c2ccc(Cl)cc2)n[nH]1	–	> 1000	–
O=C(Cc1ccccc1)Nc1cc(-c2ccc(Cl)cc2)n[nH]1	–	803	–
O=C(Nc1cc(-c2ccc(Cl)cc2)n[nH]1)c1ccc(-c2ccccc2)cc1	–	> 1000	–
O=C(Nc1cc(-c2ccc(Cl)cc2)n[nH]1)c1ccc2ccccc2c1	–	> 1000	–
O=C(Nc1cc(-c2ccc(Cl)cc2)n[nH]1)C1Cc2ccccc2C1	59	–	–
COc1ccc(-c2cc(NC(=O)C3Cc4ccc5ccccc5c4C3)[nH]n2)cc1OC (racemic)	2.8	–	–
O=C(Nc1cc(-c2ccncc2)[nH]n1)C1Cc2ccc3ccccc3c2C1 (racemic)	10	–	–
CCc1cc(-c2cc(NC(=O)C3Cc4ccc5ccccc5c4C3)[nH]n2)ccn1 (racemic)	7.3	–	–
CCc1cc(-c2cc(NC(=O)C3Cc4ccc5ccccc5c4C3)[nH]n2)ccn1 (stereo in doubt; (+)-7)	25	–	IC50 [3]: 28 nM
CCc1cc(-c2cc(NC(=O)C3Cc4ccc5ccccc5c4C3)[nH]n2)ccn1 (stereo in doubt; (-)-7)	3.5	–	half-life [4]: 0.88 h; half-life [5]: 1.9 h; Cmax (Rattus norvegicus): 5000 nM; Tmax [6]: 2 h; clearance [7]: 9.52 mL/min/kg; Vd [8]: 0.62 L/kg; concentration at 2 h [9]: 450 nM; IC50 [3]: 14 nM; bioavailability [10]: 70%
